According to ChEMBL document CHEMBL4364274, “Synthesis and biological activity of glycyrrhetinic acid derivatives as antitumor agents” (Eur J Med Chem, 2019):

What was measured:
[1] = system: A549; test: Antiproliferative activity against human A549 cells incubated for 72 hrs by MTT assay; type: functional, cell-based; settings: A549, 72 h
In short: (§1)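 Cells in exponential growth were plated at 3×10^3 cells/well and grown 24 h at 37 °C in 5% CO2. They were then exposed to a range of drug concentrations for 72 h. MTT (5 mg/mL solution) was added for 4 h, the medium was discarded, and formazan was dissolved in DMSO before reading A490. Drug-free wells served as blanks. % inhibition was calculated as 1 − (sample−blank)/(control−blank), and IC50 was taken as the concentration giving 50% inhibition.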

[2] = system: MCF7; test: Antiproliferative activity against human MCF7 cells incubated for 72 hrs by MTT assay; type: functional, cell-based; settings: MCF7, 72 h; in short: as §1
[3] = system: HepG2; test: Antiproliferative activity against human HepG2 cells incubated for 72 hrs by MTT assay; type: functional, cell-based; settings: HepG2, 72 h; in short: as §1
[4] = system: HeLa; test: Antiproliferative activity against human HeLa cells incubated for 72 hrs by MTT assay; type: functional, cell-based; in short: as §1
[5] = system: MDCK; test: Cytotoxicity against MDCK cells incubated for 72 hrs by MTT assay; type: cell-based; settings: Canis lupus familiaris; in short: as §1

Row | IC50 [1] | IC50 [2] | IC50 [3] | IC50 [4] | SMILES | IC50 [5]
1 | > 40 µM | > 40 µM | > 40 µM | > 40 µM | C[C@H](NC(=O)OC(C)(C)C)C(=O)O[C@H]1CC[C@]2(C)[C@H]3C(=O)C=C4[C@@H]5C[C@@](C)(C(=O)OCc6ccccc6)CC[C@]5(C)CC[C@@]4(C)[C@]3(C)CC[C@H]2C1(C)C | > 40 µM
2 | 2.44 µM | 2.85 µM | 3.47 µM | 3.01 µM | CC1(C)[C@@H](NC(=O)CN)CC[C@]2(C)[C@H]3C(=O)C=C4[C@@H]5C[C@@](C)(C(=O)OCc6ccccc6)CC[C@]5(C)CC[C@@]4(C)[C@]3(C)CC[C@@H]12 | 3.75 µM
3 | > 40 µM | > 40 µM | > 40 µM | > 40 µM | CC(C)(C)OC(=O)NCC(=O)O[C@H]1CC[C@]2(C)[C@H]3C(=O)C=C4[C@@H]5C[C@@](C)(C(=O)OCc6ccccc6)CC[C@]5(C)CC[C@@]4(C)[C@]3(C)CC[C@H]2C1(C)C | > 40 µM
4 | 22.9 µM | 11.9 µM | 14.9 µM | 43.1 µM | CC(C)C[C@H](N)C(=O)O[C@H]1CC[C@]2(C)[C@H]3C(=O)C=C4[C@@H]5C[C@@](C)(C(=O)OCc6ccccc6)CC[C@]5(C)CC[C@@]4(C)[C@]3(C)CC[C@H]2C1(C)C | 19.3 µM
5 | > 40 µM | > 40 µM | > 40 µM | > 40 µM | CC(C)(C)OC(=O)N1CCC[C@H]1C(=O)O[C@H]1CC[C@]2(C)[C@H]3C(=O)C=C4[C@@H]5C[C@@](C)(C(=O)OCc6ccccc6)CC[C@]5(C)CC[C@@]4(C)[C@]3(C)CC[C@H]2C1(C)C | > 40 µM
6 | > 40 µM | > 40 µM | > 40 µM | > 40 µM | CC(C)(C)OC(=O)N1CCC[C@H]1C(=O)N[C@H]1CC[C@]2(C)[C@H]3C(=O)C=C4[C@@H]5C[C@@](C)(C(=O)OCc6ccccc6)CC[C@]5(C)CC[C@@]4(C)[C@]3(C)CC[C@H]2C1(C)C | > 40 µM
7 | > 40 µM | > 40 µM | > 40 µM | > 40 µM | CN(CC(=O)N[C@H]1CC[C@]2(C)[C@H]3C(=O)C=C4[C@@H]5C[C@@](C)(C(=O)OCc6ccccc6)CC[C@]5(C)CC[C@@]4(C)[C@]3(C)CC[C@H]2C1(C)C)C(=O)OC(C)(C)C | > 40 µM
8 | 2.75 µM | 3.81 µM | 3.31 µM | 3.3 µM | CC1(C)[C@@H](OC(=O)CN)CC[C@]2(C)[C@H]3C(=O)C=C4[C@@H]5C[C@@](C)(C(=O)OCc6ccccc6)CC[C@]5(C)CC[C@@]4(C)[C@]3(C)CC[C@@H]12 | 4.43 µM
9 | 3.35 µM | 3.41 µM | 3.79 µM | 3.2 µM | CNCC(=O)N[C@H]1CC[C@]2(C)[C@H]3C(=O)C=C4[C@@H]5C[C@@](C)(C(=O)OCc6ccccc6)CC[C@]5(C)CC[C@@]4(C)[C@]3(C)CC[C@H]2C1(C)C | 3.17 µM
10 | 4.97 µM | 10 µM | 8.15 µM | 9.65 µM | CC[C@H](C)[C@H](N)C(=O)O[C@H]1CC[C@]2(C)[C@H]3C(=O)C=C4[C@@H]5C[C@@](C)(C(=O)OCc6ccccc6)CC[C@]5(C)CC[C@@]4(C)[C@]3(C)CC[C@H]2C1(C)C | 9.01 µM
11 | 5 µM | 3.89 µM | 4.56 µM | 8 µM | CNCC(=O)O[C@H]1CC[C@]2(C)[C@H]3C(=O)C=C4[C@@H]5C[C@@](C)(C(=O)OCc6ccccc6)CC[C@]5(C)CC[C@@]4(C)[C@]3(C)CC[C@H]2C1(C)C | 5.76 µM
12 | > 40 µM | > 40 µM | > 40 µM | > 40 µM | CN(CC(=O)O[C@H]1CC[C@]2(C)[C@H]3C(=O)C=C4[C@@H]5C[C@@](C)(C(=O)OCc6ccccc6)CC[C@]5(C)CC[C@@]4(C)[C@]3(C)CC[C@H]2C1(C)C)C(=O)OC(C)(C)C | > 40 µM
13 | 3.43 µM | 4.69 µM | 5.15 µM | 2.94 µM | CC[C@H](C)[C@H](N)C(=O)N[C@H]1CC[C@]2(C)[C@H]3C(=O)C=C4[C@@H]5C[C@@](C)(C(=O)OCc6ccccc6)CC[C@]5(C)CC[C@@]4(C)[C@]3(C)CC[C@H]2C1(C)C | 4.13 µM
14 | 3.17 µM | 4.39 µM | 3.07 µM | 5 µM | C[C@H](N)C(=O)O[C@H]1CC[C@]2(C)[C@H]3C(=O)C=C4[C@@H]5C[C@@](C)(C(=O)OCc6ccccc6)CC[C@]5(C)CC[C@@]4(C)[C@]3(C)CC[C@H]2C1(C)C | 3.4 µM
15 | > 40 µM | > 40 µM | > 40 µM | > 40 µM | CC(C)C[C@H](NC(=O)OC(C)(C)C)C(=O)N[C@H]1CC[C@]2(C)[C@H]3C(=O)C=C4[C@@H]5C[C@@](C)(C(=O)OCc6ccccc6)CC[C@]5(C)CC[C@@]4(C)[C@]3(C)CC[C@H]2C1(C)C | > 40 µM
16 | > 40 µM | > 40 µM | > 40 µM | > 40 µM | CC(C)C[C@H](NC(=O)OC(C)(C)C)C(=O)O[C@H]1CC[C@]2(C)[C@H]3C(=O)C=C4[C@@H]5C[C@@](C)(C(=O)OCc6ccccc6)CC[C@]5(C)CC[C@@]4(C)[C@]3(C)CC[C@H]2C1(C)C | > 40 µM
17 | > 40 µM | > 40 µM | > 40 µM | > 40 µM | CC[C@H](C)[C@H](NC(=O)OC(C)(C)C)C(=O)O[C@H]1CC[C@]2(C)[C@H]3C(=O)C=C4[C@@H]5C[C@@](C)(C(=O)OCc6ccccc6)CC[C@]5(C)CC[C@@]4(C)[C@]3(C)CC[C@H]2C1(C)C | > 40 µM
18 | 4.73 µM | 5.22 µM | 6.39 µM | 9.05 µM | CC1(C)[C@@H](OC(=O)[C@@H]2CCCN2)CC[C@]2(C)[C@H]3C(=O)C=C4[C@@H]5C[C@@](C)(C(=O)OCc6ccccc6)CC[C@]5(C)CC[C@@]4(C)[C@]3(C)CC[C@@H]12 | 9.63 µM
19 | > 40 µM | > 40 µM | > 40 µM | > 40 µM | CSCC[C@H](NC(=O)OC(C)(C)C)C(=O)O[C@H]1CC[C@]2(C)[C@H]3C(=O)C=C4[C@@H]5C[C@@](C)(C(=O)OCc6ccccc6)CC[C@]5(C)CC[C@@]4(C)[C@]3(C)CC[C@H]2C1(C)C | > 40 µM
20 | > 40 µM | > 40 µM | > 40 µM | > 40 µM | CC1(C)[C@@H](O)CC[C@]2(C)[C@H]3C(=O)C=C4[C@@H]5C[C@@](C)(C(=O)O)CC[C@]5(C)CC[C@@]4(C)[C@]3(C)CC[C@@H]12 [ENOXOLONE] | > 40 µM
21 | > 40 µM | > 40 µM | > 40 µM | > 40 µM | CC(C)(C)OC(=O)N[C@@H](Cc1ccccc1)C(=O)O[C@H]1CC[C@]2(C)[C@H]3C(=O)C=C4[C@@H]5C[C@@](C)(C(=O)OCc6ccccc6)CC[C@]5(C)CC[C@@]4(C)[C@]3(C)CC[C@H]2C1(C)C | > 40 µM
